The values that follow come from article PMC12166265 (Clinical Pharmacology and Therapeutics, 2025).

The target in one assay is T1, BCRP (Homo sapiens, UniProt Q9UNQ0).
T1 sequence (Q9UNQ0 1-655): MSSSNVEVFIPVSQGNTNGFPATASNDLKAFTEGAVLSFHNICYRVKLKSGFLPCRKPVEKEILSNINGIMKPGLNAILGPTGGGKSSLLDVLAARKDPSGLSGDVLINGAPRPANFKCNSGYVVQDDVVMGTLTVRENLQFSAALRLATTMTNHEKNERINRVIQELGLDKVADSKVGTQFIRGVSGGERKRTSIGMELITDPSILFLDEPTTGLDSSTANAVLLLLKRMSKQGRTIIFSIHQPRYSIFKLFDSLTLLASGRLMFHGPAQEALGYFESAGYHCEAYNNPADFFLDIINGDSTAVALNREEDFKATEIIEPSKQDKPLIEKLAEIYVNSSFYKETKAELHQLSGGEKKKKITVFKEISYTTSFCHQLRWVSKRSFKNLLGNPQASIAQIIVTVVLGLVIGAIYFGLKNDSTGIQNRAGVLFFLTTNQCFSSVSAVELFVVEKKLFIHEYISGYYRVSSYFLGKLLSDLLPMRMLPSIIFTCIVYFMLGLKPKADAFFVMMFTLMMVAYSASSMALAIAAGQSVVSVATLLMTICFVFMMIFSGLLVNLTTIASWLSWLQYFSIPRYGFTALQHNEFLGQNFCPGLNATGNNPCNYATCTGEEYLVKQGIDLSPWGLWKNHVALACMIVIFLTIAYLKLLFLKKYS
The assay is classed as biochemical.

A further assay has as its target T2, OATP1B1 (Homo sapiens, UniProt Q9Y6L6).
T2 sequence (Q9Y6L6 1-691): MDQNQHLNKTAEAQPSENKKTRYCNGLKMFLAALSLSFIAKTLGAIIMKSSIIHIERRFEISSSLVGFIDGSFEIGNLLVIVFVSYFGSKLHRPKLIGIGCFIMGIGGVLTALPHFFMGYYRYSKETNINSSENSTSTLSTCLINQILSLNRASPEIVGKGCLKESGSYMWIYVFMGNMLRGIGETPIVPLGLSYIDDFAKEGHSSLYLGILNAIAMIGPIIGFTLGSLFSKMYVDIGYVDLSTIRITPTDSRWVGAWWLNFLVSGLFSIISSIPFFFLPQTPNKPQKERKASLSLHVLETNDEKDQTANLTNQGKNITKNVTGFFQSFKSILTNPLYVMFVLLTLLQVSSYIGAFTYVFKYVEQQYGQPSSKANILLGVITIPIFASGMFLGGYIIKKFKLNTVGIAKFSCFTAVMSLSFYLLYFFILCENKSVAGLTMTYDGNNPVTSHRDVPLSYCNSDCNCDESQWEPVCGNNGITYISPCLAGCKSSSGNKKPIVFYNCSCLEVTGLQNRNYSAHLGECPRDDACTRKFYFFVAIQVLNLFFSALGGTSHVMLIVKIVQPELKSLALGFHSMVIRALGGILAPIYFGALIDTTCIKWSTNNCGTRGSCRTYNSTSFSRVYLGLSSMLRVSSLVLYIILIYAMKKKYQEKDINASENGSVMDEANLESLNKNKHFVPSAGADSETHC
The assay is classed as cell-based. The essentials: (§1)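 HEK293 lines overexpressing the named transporter were grown in DMEM with 10% FBS, 1% penicillin/streptomycin and line-specific selection antibiotics, at 37°C, humidified, 5% CO₂. Cell-based uptake assays measured inhibition of transporter activity.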

The next assay deals with T3, OATP1B3 (Homo sapiens, UniProt Q9NPD5).
T3 sequence (Q9NPD5 1-702): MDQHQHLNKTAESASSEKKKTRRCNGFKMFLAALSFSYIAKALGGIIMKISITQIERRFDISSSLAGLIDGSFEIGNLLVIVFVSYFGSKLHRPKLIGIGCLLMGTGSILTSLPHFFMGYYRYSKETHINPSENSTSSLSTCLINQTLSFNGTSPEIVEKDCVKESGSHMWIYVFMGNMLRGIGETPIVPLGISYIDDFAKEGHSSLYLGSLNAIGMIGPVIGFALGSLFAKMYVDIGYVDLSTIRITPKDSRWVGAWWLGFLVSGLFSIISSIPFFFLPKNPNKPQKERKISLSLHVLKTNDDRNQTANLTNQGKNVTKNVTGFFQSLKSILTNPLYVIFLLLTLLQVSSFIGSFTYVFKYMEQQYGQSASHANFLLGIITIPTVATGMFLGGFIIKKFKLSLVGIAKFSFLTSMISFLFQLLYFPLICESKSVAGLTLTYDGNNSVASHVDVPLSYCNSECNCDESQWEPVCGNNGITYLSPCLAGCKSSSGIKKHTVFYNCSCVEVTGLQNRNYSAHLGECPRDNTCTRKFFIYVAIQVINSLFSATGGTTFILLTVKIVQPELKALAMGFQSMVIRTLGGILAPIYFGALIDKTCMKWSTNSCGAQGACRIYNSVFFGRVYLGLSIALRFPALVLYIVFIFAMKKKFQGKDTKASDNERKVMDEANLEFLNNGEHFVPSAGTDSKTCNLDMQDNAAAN
It counts as cell-based. The essentials:
as §1

The next assay concerns the target T4, RFVT1 (Homo sapiens, UniProt Q9NWF4).
T4 sequence (Q9NWF4 1-448): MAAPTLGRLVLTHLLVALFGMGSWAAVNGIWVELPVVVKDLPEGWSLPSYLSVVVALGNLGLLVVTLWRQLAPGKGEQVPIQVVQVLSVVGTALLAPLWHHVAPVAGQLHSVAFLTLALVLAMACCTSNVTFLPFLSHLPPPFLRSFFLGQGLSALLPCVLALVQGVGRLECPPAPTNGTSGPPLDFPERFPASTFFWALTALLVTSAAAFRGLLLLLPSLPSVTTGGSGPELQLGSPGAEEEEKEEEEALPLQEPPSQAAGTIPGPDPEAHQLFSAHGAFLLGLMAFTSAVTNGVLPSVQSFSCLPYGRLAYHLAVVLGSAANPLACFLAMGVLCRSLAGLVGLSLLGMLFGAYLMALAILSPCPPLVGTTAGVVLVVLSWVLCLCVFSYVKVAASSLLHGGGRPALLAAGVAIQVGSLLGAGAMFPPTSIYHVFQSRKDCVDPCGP
The assay is classed as cell-based. The essentials:
as §1

For a further assay, the target named is T5, RFVT2 (Homo sapiens, UniProt Q9HAB3).
T5 sequence (Q9HAB3 1-445): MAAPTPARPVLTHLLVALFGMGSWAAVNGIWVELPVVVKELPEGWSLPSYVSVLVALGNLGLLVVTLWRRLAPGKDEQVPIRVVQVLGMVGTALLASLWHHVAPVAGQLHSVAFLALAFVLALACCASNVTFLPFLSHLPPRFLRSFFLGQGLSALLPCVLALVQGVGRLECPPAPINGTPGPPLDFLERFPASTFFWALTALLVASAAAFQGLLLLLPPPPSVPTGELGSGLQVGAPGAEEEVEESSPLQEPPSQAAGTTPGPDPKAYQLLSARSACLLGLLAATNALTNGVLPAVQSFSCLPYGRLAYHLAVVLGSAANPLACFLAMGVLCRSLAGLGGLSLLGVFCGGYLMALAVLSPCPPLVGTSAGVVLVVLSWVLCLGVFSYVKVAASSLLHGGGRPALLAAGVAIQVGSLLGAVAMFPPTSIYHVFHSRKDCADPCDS
The assay is classed as cell-based. The essentials: as §1

Another assay concerns the target T6, RFVT3 (Homo sapiens, UniProt Q9NQ40).
T6 sequence (Q9NQ40 1-469): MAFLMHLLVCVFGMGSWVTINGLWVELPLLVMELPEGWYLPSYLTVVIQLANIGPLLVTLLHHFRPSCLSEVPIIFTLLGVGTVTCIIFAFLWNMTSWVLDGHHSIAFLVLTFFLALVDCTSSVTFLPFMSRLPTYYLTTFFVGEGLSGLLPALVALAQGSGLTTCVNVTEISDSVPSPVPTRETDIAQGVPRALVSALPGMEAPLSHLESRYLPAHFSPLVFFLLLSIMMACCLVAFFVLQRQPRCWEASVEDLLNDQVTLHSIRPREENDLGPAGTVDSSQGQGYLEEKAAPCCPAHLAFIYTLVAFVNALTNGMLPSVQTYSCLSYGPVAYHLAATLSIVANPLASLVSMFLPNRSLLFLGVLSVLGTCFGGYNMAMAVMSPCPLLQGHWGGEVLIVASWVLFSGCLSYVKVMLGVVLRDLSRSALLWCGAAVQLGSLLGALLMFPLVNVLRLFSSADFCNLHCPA
The assay is classed as cell-based. The essentials: as §1

A further assay concerns hepatic BCRP. As to conditions: intravenous ceftriaxone as model; cited from earlier work.

With `CC1=NN(c2ccc(C)c(C)c2)C(=O)/C1=N\Nc1cccc(-c2cccc(C(=O)O)c2)c1O` [Eltrombopag], the IC50 against BCRP stood at 4.9 ± 0.6 µM; against OATP1B1 it was 1.4 ± 1.2 µM; at OATP1B3, 4 ± 3.1 µM; on RFVT1, 44.7 ± 18.3 µM; against RFVT2 it was 28.2 ± 15.7 µM; on RFVT3, 26.3 ± 34 µM. Also, in the assay with hepatic BCRP, the “Inhibition of hepatic BCRP” value is given as “does not inhibit”.
